Results: paper PMC4339026 (Biopolymers, 2014)

Key:
Assay type in all cases: biochemical
MMP-9 = MMP-9 (Homo sapiens, UniProt P14780); test: Selectivity testing against zinc metalloproteases: MMP-9; settings: read-out: IC50 MMP-9; n = 3 Mean ± SD
meprin β [1] = target: T1, meprin β (Homo sapiens, UniProt Q16820); test: Meprin β LOPAC pilot screen; settings: 18 μM
T1 sequence (Q16820 62-614 limits assumed): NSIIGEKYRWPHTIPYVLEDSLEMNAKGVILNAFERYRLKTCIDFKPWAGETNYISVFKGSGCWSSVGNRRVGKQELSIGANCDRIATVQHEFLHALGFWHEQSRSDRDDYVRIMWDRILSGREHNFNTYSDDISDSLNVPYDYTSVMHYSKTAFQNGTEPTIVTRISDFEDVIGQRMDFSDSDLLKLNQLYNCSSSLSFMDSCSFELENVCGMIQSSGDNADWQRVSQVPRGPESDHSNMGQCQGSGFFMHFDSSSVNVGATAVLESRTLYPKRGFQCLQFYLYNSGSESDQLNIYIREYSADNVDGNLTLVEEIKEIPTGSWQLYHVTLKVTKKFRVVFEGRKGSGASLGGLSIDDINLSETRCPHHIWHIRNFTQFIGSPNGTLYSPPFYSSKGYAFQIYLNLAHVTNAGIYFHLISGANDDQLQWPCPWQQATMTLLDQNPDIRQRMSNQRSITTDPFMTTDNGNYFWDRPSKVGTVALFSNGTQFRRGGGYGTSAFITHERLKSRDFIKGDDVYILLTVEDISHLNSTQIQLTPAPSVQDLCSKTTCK

ADAM17 = ADAM17 (Homo sapiens, UniProt P78536); test: Selectivity testing against zinc metalloproteases: ADAM17; settings: read-out: IC50 ADAM17; n = 3 Mean ± SD
Chain of ADAM17 (P78536 215-824, species assumed): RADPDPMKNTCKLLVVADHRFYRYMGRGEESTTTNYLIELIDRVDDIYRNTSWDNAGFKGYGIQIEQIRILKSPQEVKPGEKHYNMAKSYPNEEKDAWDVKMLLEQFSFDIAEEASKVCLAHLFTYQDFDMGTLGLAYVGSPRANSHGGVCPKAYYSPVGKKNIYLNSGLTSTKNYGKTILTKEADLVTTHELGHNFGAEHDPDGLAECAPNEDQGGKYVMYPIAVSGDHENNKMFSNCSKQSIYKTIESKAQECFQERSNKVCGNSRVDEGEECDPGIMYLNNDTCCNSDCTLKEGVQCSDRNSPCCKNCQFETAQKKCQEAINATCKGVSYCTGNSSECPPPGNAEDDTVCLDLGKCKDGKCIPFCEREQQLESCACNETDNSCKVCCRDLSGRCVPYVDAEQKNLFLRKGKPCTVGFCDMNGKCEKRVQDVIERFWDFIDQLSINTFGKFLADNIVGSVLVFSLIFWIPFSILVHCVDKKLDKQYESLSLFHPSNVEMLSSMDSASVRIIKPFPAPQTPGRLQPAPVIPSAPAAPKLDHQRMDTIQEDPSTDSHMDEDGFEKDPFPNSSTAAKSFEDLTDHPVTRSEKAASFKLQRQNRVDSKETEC

MMP-2 = target: T2, MMP-2 (Homo sapiens, UniProt P08253); test: Selectivity testing against zinc metalloproteases: MMP-2; settings: read-out: IC50 MMP-2; n = 3 Mean ± SD
T2 sequence (P08253 110-660): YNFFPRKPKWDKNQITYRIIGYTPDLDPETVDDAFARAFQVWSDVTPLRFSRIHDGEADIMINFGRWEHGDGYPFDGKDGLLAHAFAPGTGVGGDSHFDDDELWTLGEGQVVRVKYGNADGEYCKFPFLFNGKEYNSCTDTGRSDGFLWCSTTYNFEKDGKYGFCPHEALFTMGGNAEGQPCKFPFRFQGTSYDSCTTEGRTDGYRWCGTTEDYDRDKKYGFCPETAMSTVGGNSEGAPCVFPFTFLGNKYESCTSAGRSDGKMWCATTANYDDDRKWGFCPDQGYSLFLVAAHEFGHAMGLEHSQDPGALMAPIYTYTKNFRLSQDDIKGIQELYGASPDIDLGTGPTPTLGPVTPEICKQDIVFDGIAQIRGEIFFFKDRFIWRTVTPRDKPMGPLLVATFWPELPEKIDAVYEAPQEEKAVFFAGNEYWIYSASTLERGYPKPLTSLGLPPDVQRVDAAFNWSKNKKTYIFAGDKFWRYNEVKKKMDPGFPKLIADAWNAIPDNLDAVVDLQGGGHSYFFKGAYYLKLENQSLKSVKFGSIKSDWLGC

meprin β [2] = target: T1, meprin β; test: Meprin β HTS FRET assay, dose response; settings: dose response experiment, data not shown
Summary of the method: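 Trypsin-activated meprin β (trypsin removed on immobilized ovomucoid) in 50 mM Hepes, 0.01% Brij-35, pH 7.5, added as 2x (0.15 nM) solution. Pin-transferred inhibitor was preincubated 30 min at RT. 2x (20 μM) (MCA)-EDEDED-(K-ε-DNP) was then added, run 1 h at RT, and read at ex 324/em 393 nm. A 3-fold dilution series was run in quadruplicate, and % inhibition was fitted with a 4-parameter equation. DMSO final was 0.1% or 1.0%.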

MMP-1 = target: T3, MMP-1 (Homo sapiens, UniProt P03956); test: Selectivity testing against zinc metalloproteases: MMP-1; settings: read-out: IC50 MMP-1; n = 3 Mean ± SD
T3 sequence (P03956 100-469): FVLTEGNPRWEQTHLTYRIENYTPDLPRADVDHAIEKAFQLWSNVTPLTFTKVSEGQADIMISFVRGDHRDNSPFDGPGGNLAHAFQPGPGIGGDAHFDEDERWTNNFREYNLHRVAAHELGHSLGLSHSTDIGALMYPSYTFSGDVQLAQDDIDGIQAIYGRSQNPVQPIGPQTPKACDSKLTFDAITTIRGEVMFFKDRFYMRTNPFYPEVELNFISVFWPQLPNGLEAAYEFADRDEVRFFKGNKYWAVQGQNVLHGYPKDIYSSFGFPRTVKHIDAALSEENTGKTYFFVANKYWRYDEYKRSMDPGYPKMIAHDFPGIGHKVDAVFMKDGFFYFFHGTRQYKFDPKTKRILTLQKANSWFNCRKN

meprin α = target: T4, meprin α (Homo sapiens, UniProt Q16819); test: Meprin α HTS FRET assay, dose response; settings: read-out: IC50 Meprin α; selectivity testing; n = 3 Mean ± SD
T4 sequence (Q16819 66-653 limits assumed): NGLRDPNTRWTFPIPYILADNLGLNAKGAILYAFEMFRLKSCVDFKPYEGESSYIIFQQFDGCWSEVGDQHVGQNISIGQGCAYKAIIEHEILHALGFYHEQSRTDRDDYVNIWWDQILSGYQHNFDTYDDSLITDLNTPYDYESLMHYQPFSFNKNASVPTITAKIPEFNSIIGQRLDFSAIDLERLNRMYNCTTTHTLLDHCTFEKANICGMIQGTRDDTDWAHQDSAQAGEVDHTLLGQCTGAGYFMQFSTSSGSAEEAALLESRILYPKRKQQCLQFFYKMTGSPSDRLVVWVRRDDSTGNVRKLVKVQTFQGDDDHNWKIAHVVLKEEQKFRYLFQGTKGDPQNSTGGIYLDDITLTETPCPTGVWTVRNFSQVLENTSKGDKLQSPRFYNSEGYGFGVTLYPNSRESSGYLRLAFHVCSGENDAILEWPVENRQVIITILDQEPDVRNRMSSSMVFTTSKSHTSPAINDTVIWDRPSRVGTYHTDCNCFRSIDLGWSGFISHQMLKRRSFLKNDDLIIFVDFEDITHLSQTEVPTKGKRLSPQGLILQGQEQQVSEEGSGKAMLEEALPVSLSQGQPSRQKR
Summary of the method: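 Recombinant human Strep-tagged meprin α was expressed in baculovirus-infected BTI-TN-5B1-4 cells, trypsin-activated, then freed of trypsin. It was used as a 2x solution at 2.6 nM in 50 mM Hepes, 0.01% Brij-35, pH 7.5. Test compound was pre-incubated 30 min at RT, then 2x (MCA)-YVADAPK-(K-ε-DNP) at 20 μM was added for 1 h at RT. Read at ex 324/em 393 nm. 3-fold dilutions in quadruplicate; 4-parameter fit; 0.1% or 1.0% DMSO.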

ADAM10 = target: T5, ADAM10 (Homo sapiens, UniProt O14672); test: Selectivity testing against zinc metalloproteases: ADAM10; settings: read-out: IC50 ADAM10; n = 3 Mean ± SD
T5 sequence (O14672 214-748): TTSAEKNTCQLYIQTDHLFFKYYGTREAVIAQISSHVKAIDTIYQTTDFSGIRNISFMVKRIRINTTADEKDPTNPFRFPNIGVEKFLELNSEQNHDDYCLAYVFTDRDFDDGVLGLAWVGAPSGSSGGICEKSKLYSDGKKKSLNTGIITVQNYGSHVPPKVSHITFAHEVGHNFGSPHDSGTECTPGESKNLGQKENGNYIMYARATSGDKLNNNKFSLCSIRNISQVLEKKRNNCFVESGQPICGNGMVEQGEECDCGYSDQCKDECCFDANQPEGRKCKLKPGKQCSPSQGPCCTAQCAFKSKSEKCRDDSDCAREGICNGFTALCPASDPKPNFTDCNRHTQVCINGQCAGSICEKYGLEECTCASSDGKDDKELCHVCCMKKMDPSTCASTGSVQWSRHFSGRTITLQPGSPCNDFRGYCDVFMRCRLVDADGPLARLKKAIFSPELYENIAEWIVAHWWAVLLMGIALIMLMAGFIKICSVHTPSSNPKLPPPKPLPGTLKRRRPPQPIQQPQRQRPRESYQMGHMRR

MMP-13 = MMP-13 (Homo sapiens, UniProt P45452); test: Selectivity testing against zinc metalloproteases: MMP-13; settings: read-out: IC50 MMP-13; n = 3 Mean ± SD

Chain of MMP-9 (P14780 94-707, species assumed): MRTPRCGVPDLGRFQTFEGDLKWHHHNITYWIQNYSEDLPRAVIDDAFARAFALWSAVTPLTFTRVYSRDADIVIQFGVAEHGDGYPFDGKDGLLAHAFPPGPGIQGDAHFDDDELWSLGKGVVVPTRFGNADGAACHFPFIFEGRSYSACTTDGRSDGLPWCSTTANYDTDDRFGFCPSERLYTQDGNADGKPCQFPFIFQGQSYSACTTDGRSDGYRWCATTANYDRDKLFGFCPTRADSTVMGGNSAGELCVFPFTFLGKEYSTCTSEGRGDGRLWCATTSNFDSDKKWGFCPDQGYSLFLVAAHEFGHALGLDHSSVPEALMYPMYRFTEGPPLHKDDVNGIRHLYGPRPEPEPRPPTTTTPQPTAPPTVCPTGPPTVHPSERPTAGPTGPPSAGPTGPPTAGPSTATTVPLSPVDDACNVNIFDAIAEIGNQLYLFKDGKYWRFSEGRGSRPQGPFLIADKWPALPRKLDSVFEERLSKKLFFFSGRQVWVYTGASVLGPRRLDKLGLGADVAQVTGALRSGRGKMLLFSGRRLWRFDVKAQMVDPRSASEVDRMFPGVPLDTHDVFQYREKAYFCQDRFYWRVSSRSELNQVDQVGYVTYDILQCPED

N.N.[Cl][Pt][Cl] [Cisplatin, cisplatin]
IC50 (MMP-9): 13.9 ± 2.1 µM
% inhibition meprin β in pilot screen (meprin β [1]): negative inhibition values
meprin β LOPAC pilot screen outcome (meprin β [1]; hit cutoff 25% inhibition): selective hits
IC50 (ADAM17): 5.1 ± 0.4 µM
IC50 (MMP-2): 5.1 ± 0.6 µM
meprin β dose response behaviour (meprin β [2]): dose dependent negative inhibition
IC50 (MMP-1): 5.1 ± 0.5 µM
IC50 (meprin α): > 100 µM
IC50 (ADAM10): 4.2 ± 0.2 µM
IC50 (MMP-13): > 100 µM
